Our source for the fold change (FC) values is ChEMBL document CHEMBL4706730, “A Set of Highly Sensitive Sirtuin Fluorescence Probes for Screening Small-Molecular Sirtuin Defatty-Acylase Inhibitors” (ACS Med Chem Lett, 2021).

Molecules are shown by their SMILES. Numbered stars: 1 amine (or outer) side, 2 acyl side, 3 side chain; on linkers, the order of the positions; unused ones are H or OH. Square brackets hold non-standard residues; d marks the D form. Peptide text beside a SMILES is read from it. * marks the point of attachment. X1 = O=C(O)c1cc(NC(=S)*)ccc1-c1c2ccc(=O)cc-2oc2cc(O)ccc12; X2 = CN(CCC(=O)*)c1ccc(/N=N/c2ccc([N+](=O)[O-])cc2)cc1; Achc(trans-4) = O=C([C@H]1CC[C@H](N[*:1])CC1)[*:2]

Assay [1] deals with T1, NAD-dependent protein deacetylase sirtuin-7 (Homo sapiens) (UniProt Q9NRC8).
T1 sequence (whole entry): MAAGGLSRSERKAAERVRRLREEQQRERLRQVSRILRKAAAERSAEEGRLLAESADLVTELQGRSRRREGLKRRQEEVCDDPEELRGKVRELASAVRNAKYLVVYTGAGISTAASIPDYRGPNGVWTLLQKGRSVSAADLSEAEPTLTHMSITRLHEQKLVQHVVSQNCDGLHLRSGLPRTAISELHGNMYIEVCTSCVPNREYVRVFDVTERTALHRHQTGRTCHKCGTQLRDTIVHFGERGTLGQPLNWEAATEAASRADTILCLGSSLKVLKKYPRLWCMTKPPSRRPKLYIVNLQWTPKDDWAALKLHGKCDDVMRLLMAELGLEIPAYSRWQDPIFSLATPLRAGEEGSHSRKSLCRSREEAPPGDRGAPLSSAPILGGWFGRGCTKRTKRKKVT
Nature of the assay: Binding affinity to SIRT7 (unknown origin) assessed as increase in fluorescence intensity at 2.5 uM measured at 5 mins interval for 1 hr in presence of NAD+ by fluorometric method relative to control. A digest of the protocol:
(§1)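 Each FITC/quencher FRET peptide probe was incubated with recombinant SIRT1–7 in 96-well half-area plates at 37 °C for 1 h. The fluorescence increase is reported as a fold change, SIRT(+) signal over SIRT(−) signal, after 1 h.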

In assay [2] the target is T2, NAD-dependent protein deacetylase sirtuin-2 (Homo sapiens) (UniProt Q8IXJ6).
T2 sequence (whole entry): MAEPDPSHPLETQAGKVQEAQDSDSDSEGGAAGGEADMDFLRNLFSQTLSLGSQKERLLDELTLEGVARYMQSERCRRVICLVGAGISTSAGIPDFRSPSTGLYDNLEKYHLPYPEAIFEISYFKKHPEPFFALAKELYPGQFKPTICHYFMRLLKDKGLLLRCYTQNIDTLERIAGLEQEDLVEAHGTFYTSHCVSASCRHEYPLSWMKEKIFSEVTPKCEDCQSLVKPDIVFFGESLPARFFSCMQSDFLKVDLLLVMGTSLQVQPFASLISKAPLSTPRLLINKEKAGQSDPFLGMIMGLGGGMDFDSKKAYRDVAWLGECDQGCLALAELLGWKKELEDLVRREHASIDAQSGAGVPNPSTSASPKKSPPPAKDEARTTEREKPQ
Nature of the assay: Binding affinity to SIRT2 (unknown origin) assessed as increase in fluorescence intensity at 2.5 uM measured at 5 mins interval for 1 hr in presence of NAD+ by fluorometric method relative to control. A digest of the protocol: as §1

In assay [3] the target is NAD-dependent protein deacylase sirtuin-5, mitochondrial (Homo sapiens) (UniProt Q9NXA8). Kind of assay: Binding affinity to SIRT5 (unknown origin) assessed as increase in fluorescence intensity at 2.5 uM measured at 5 mins interval for 1 hr in presence of NAD+ by fluorometric method relative to control. In outline: as §1
In assay [4] the target is NAD-dependent protein deacylase sirtuin-6 (Homo sapiens) (UniProt Q8N6T7). Kind of assay: Binding affinity to SIRT6 (unknown origin) assessed as increase in fluorescence intensity at 2.5 uM measured at 5 mins interval for 1 hr in presence of NAD+ by fluorometric method relative to control. In outline: as §1
Assay [5] concerns the target T3, NAD-dependent protein deacetylase sirtuin-1 (Homo sapiens) (UniProt Q96EB6).
T3 sequence (whole entry): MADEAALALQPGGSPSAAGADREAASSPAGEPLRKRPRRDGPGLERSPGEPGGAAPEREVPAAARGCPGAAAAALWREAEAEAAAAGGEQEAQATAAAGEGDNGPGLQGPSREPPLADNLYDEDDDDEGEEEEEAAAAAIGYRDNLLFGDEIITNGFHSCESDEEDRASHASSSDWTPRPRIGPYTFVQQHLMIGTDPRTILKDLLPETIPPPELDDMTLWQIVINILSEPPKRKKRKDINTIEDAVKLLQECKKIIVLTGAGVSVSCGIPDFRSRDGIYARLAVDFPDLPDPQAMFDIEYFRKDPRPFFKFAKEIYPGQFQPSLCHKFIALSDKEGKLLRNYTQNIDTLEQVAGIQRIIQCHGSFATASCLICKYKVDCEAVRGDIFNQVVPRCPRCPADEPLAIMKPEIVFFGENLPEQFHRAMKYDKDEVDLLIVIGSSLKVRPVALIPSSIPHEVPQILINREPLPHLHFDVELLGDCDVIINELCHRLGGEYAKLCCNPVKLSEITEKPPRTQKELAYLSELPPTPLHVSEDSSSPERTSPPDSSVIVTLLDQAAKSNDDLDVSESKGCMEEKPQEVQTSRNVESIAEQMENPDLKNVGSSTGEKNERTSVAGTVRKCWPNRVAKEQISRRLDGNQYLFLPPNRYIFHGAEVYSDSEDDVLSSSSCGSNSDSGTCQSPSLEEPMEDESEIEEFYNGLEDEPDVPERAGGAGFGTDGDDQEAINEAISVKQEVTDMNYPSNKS
Nature of the assay: Binding affinity to SIRT1 (unknown origin) assessed as increase in fluorescence intensity at 2.5 uM measured at 5 mins interval for 1 hr in presence of NAD+ by fluorometric method relative to control. A digest of the protocol:
as §1

The target of assay [6] is T4, NAD-dependent protein lipoamidase sirtuin-4, mitochondrial (Homo sapiens) (UniProt Q9Y6E7).
T4 sequence (whole entry): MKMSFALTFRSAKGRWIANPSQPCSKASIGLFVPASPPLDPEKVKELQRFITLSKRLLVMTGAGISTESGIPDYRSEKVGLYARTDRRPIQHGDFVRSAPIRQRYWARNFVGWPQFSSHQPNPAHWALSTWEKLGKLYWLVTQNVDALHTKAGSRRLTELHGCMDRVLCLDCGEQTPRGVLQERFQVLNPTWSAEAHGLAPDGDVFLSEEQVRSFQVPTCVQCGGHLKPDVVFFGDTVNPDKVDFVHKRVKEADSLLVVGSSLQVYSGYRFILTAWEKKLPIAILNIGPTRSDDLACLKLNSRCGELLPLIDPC
Kind of assay: Binding affinity to SIRT4 (unknown origin) assessed as increase in fluorescence intensity at 2.5 uM measured at 5 mins interval for 1 hr in presence of NAD+ by fluorometric method relative to control. In outline: as §1

The target in assay [7] is T5, NAD-dependent protein deacetylase sirtuin-3, mitochondrial (Homo sapiens) (UniProt Q9NTG7).
T5 sequence (whole entry): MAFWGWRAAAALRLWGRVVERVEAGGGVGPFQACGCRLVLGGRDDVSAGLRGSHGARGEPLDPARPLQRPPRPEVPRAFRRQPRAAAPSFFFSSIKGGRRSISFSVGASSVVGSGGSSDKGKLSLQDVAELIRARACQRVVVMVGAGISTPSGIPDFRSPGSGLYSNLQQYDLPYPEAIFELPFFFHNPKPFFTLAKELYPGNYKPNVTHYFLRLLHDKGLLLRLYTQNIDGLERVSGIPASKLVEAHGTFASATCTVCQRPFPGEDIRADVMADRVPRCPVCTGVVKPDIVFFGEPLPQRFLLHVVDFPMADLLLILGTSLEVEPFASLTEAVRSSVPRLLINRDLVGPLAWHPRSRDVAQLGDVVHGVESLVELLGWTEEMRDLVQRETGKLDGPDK
Kind of assay: Binding affinity to SIRT3 (unknown origin) assessed as increase in fluorescence intensity at 2.5 uM measured at 5 mins interval for 1 hr in presence of NAD+ by fluorometric method relative to control. A digest of the protocol: as §1

Chain of NAD-dependent protein deacylase sirtuin-5, mitochondrial (Homo sapiens) (Q9NXA8 37-310 limits assumed): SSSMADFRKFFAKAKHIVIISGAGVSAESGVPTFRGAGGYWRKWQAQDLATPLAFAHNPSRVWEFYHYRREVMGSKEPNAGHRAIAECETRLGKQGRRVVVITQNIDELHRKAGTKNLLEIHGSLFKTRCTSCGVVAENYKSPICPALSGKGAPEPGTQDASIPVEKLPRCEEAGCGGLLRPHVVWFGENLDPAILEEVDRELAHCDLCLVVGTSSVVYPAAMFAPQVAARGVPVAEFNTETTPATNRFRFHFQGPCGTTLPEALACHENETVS
Chain of NAD-dependent protein deacylase sirtuin-6 (Homo sapiens) (Q8N6T7 whole entry): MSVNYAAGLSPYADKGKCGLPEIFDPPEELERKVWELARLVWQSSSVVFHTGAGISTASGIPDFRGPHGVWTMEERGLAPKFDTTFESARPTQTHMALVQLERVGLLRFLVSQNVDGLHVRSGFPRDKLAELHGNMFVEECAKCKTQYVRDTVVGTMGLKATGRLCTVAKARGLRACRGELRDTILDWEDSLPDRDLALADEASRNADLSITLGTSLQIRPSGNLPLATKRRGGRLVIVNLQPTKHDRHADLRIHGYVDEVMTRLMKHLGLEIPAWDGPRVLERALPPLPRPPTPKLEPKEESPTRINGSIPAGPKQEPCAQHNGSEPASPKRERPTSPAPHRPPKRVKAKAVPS

Consider `C[C@H](NC(=O)[C@@H](NC(=O)[C@H](CCC(N)=O)NC(=O)[C@H]1CC[C@H](NC(=S)Nc2ccc(-c3c4ccc(=O)cc-4oc4cc(O)ccc34)c(C(=O)O)c2)CC1)[C@@H](C)O)C(=O)N[C@@H](CCCNC(=N)N)C(=O)N[C@@H](CCCCNC(=O)CCN(C)c1ccc(/N=N/c2ccc([N+](=O)[O-])cc2)cc1)C(=O)N[C@@H](CO)C(=O)N[C@H](C(=O)NCC(=O)NCC(=O)O)[C@@H](C)O`, for which the fold change (FC) in assay [1] is 1.04; in assay [2], 4.06; in assay [3], 1.07; in assay [4], 9.38; in assay [5] it was 6.06; in assay [6] it was 1.2.
For `CN(CCC(=O)NCCCC[C@H](NC(=O)[C@H](Cc1ccccc1)NC(=O)[C@H](CO)NC(=O)[C@H](CCCCN)NC(=O)[C@H](CCCCN)NC(=O)[C@H]1CC[C@H](NC(=S)Nc2ccc(-c3c4ccc(=O)cc-4oc4cc(O)ccc34)c(C(=O)O)c2)CC1)C(=O)N[C@@H](CCC(=O)O)C(=O)N[C@@H](CCCNC(=N)N)C(=O)N[C@@H](CO)C(=O)N[C@@H](CO)C(N)=O)c1ccc(/N=N/c2ccc([N+](=O)[O-])cc2)cc1` (X1-[Achc(trans-4)]KKSFK(X2)ERSS-NH2), the fold change (FC) in assay [1] came to 0.99; in assay [7], 26.2; in assay [2], 5.64; in assay [3] it was 1.05; in assay [4], 3.36; in assay [5], 8.86. Also, the fold change (FC) in assay [6] is 1.2.
In the case of `C[C@H](NC(=O)CNC(=O)CNC(=O)[C@H](CCCCN)NC(=O)[C@H]1CC[C@H](NC(=S)Nc2ccc(-c3c4ccc(=O)cc-4oc4cc(O)ccc34)c(C(=O)O)c2)CC1)C(=O)N[C@@H](CCCCNC(=O)CCN(C)c1ccc(/N=N/c2ccc([N+](=O)[O-])cc2)cc1)C(=O)N[C@@H](CCCNC(=N)N)C(=O)N[C@@H](Cc1c[nH]cn1)C(=O)N[C@@H](CCCNC(=N)N)C(=O)N[C@@H](CCCCN)C(N)=O`, the fold change (FC) in assay [1] turned out to be 1.09; in assay [2], 10.3; in assay [3], 1.07; in assay [4] it was 2.55; in assay [5], 14.7; in assay [6] it was 1.04.
On to `C[C@H](NC(=O)CNC(=O)CNC(=O)[C@H]1CC[C@H](NC(=S)Nc2ccc(-c3c4ccc(=O)cc-4oc4cc(O)ccc34)c(C(=O)O)c2)CC1)C(=O)N[C@@H](CCCCNC(=O)CCc1ccc(/N=N/c2ccc(N(C)C)cc2)cc1)C(=O)N[C@@H](CCCNC(=N)N)C(=O)N[C@@H](Cc1c[nH]cn1)C(=O)N[C@@H](CCCNC(=N)N)C(N)=O`, for which the fold change (FC) in assay [1] turned out to be 1.01; in assay [7], 5.45; in assay [2], 4.72; in assay [3] it was 1.03; in assay [4], 1.05; in assay [5] it was 10.9. Also, the fold change (FC) in assay [6] came to 0.92.
`CC(=O)N[C@@H](CCC(N)=O)C(=O)N[C@H](C(=O)N[C@@H](C)C(=O)N[C@@H](CCCNC(=N)N)C(=O)N[C@@H](CCCCNC(=O)CCc1ccc(/N=N/c2ccc(N(C)C)cc2)cc1)C(=O)N[C@@H](CO)C(=O)N[C@H](C(=O)NCC(=O)NCC(=O)NCCCNC(=S)Nc1ccc(-c2c3ccc(=O)cc-3oc3cc(O)ccc23)c(C(=O)O)c1)[C@@H](C)O)[C@@H](C)O`: the fold change (FC) in assay [1] was determined as 1.04; in assay [2], 5.89; in assay [3], 1.08; in assay [4], 3.6; in assay [5], 13.8; in assay [6] it was 1.03.
As to `CC[C@H](C)[C@H](NC(=O)[C@H](CCCNC(=N)N)NC(=O)[C@H](Cc1ccc(O)cc1)NC(=O)[C@H](CC(=O)O)NC(=O)[C@H]1CC[C@H](NC(=S)Nc2ccc(-c3c4ccc(=O)cc-4oc4cc(O)ccc34)c(C(=O)O)c2)CC1)C(=O)N[C@@H](CCCCNC(=O)CCN(C)c1ccc(/N=N/c2ccc([N+](=O)[O-])cc2)cc1)C(=O)N[C@@H](CCCNC(=N)N)C(=O)N[C@@H](Cc1ccc(O)cc1)C(=O)N[C@@H](Cc1c[nH]cn1)C(=O)N[C@H](C(N)=O)[C@@H](C)O` (X1-[Achc(trans-4)]DYRIK(X2)RYHT-NH2), the fold change (FC) is 1.05 in assay [1]; 26.7 in assay [7]; 6.97 in assay [2]; 1.15 in assay [3]; 1.19 in assay [4]; 5.85 in assay [5]. The fold change (FC) in assay [6] was found to be 1.25.
For the compound `C[C@H](NC(=O)CNC(=O)CNC(=O)[C@H](CCCCN)NC(=O)[C@H]1CC[C@H](NC(=S)Nc2ccc(-c3c4ccc(=O)cc-4oc4cc(O)ccc34)c(C(=O)O)c2)CC1)C(=O)N[C@@H](CCCCNC(=O)CCc1ccc(/N=N/c2ccc(N(C)C)cc2)cc1)C(=O)N[C@@H](CCCNC(=N)N)C(=O)N[C@@H](Cc1c[nH]cn1)C(=O)N[C@@H](CCCNC(=N)N)C(=O)N[C@@H](CCCCN)C(N)=O`, the fold change (FC) in assay [1] was determined as 1.03; in assay [2], 5.45; in assay [3] it was 1.07; in assay [4], 1.33; in assay [5] it was 12; in assay [6], 0.93.
